IDE act – human IDE activators in live cells, primary screen, fluorescence polarization, HEK cells, FAbeta-B substrate; Insulin-degrading enzyme (Homo sapiens), P14735; FAbeta-B cleavage; 0% vehicle, 100% cell-free pure enzyme wells; activation, % at 5.96 µM; 0.073% of 340,000 active;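 active = activation above the mean of all tested compounds plus 3 SD, set per screening campaign, cut at about 17% in these data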
Target sequence (P14735 whole entry, looked up): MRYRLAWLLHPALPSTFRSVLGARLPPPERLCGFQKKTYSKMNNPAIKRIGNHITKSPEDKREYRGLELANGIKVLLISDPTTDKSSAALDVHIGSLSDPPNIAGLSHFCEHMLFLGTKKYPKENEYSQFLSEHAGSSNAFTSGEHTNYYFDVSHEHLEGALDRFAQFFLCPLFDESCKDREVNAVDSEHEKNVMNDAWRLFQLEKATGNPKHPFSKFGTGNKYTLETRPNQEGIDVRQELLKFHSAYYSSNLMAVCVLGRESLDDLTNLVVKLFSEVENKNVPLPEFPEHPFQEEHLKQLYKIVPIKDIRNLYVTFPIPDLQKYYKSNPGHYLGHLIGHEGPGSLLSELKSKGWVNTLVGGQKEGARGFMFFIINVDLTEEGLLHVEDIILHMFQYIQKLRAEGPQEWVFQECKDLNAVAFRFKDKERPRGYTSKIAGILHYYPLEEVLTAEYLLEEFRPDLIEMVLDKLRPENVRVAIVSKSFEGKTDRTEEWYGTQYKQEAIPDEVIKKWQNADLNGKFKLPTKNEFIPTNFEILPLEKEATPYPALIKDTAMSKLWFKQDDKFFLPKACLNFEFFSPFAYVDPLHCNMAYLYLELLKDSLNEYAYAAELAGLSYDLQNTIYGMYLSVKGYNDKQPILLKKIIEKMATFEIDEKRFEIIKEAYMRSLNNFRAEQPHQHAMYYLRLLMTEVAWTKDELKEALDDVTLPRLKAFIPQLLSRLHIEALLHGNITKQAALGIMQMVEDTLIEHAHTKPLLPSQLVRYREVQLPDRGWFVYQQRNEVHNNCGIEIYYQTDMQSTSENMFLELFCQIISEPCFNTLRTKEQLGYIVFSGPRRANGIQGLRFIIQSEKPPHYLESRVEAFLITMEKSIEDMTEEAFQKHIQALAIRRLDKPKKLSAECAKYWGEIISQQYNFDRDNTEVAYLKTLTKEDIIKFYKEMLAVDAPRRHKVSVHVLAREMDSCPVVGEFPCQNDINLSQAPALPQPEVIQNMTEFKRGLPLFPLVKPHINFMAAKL
CSN deneddyl inh – inhibitors of CSN-mediated cullin deneddylation, primary screen, biochemical, fluorescence polarization, uHTS | Purified CSN, SCF-Nedd8-OG deneddylation | inhibition, % at 12.5 µM | 0.38% of 360,000 active | AID 651999, 2013;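 active = pattern-corrected inhibition above about 35%, with an unprinted fluorescence ratio check between 0.5 and 1.5, limit read from the data, passing the limit was not always enough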
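Assay system: purified human Csn5 enzyme expressed in HEK293T cells; Input: 0.24 nM Csn5 enzyme, final concentration; Reagent: 10 nM SCFSkp2-Nedd8OG; Compound dosing: 12.5 µM single point; Times: reaction 90 min, room temperature; Technique: fluorescence polarization readout.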
TbMetRS inhib – T. brucei MetRS inhibitors, primary screen, biochemical, luminescence. methionyl-tRNA synthetase (Trypanosoma brucei brucei). purified T. brucei MetRS, ATP depletion, Kinase-Glo luminescence. inhibition, % at 11.9 µM. 0.4% of 360,000 active;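 active = inhibition above a per-plate cutoff of the control wells' mean inhibition plus 3 SD, cut at about 5.5% in these data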
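System: purified T. brucei MetRS enzyme / Detection: Kinase-Glo luciferase luminescence reporting remaining unconsumed ATP / Medium: HEPES buffer with MgCl2, KCl, DTT, spermine, BSA, pyrophosphatase / Replication: singlicate, one well per compound / Evaluation: percent inhibition relative to median high and low control wells / Schedule: 2 h aminoacylation at 25 °C after 15 min preincubation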
IDE inh – human IDE inhibitors in live cells, primary screen, fluorescence polarization, HEK cells, FAbetaB substrate. Insulin-degrading enzyme (Homo sapiens), P14735. FAbetaB cleavage. inhibition, % at 5.59 µM. 0.41% of 320,000 active;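 active = percent inhibition above the average of all tested compounds plus 3 SD, set per screening campaign, cut at about 16% in these data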;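 note: IDE supplied by intact live HEK cells; FP after avidin binding of uncleaved biotin substrate so inhibition keeps polarization high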
HNF4A DNA FP – change in binding of human HNF4A to DNA, primary screen, biochemical, fluorescence polarization, FITC-DNA. activity change, % at 10 µM. 1 h. Hepatocyte nuclear factor 4-alpha (Homo sapiens), P41235. 0.3% of 360,000 active; in the data active = activity change above about 30%, passing the limit was not always enough
TPT1 inhibitor – Candida albicans TPT1 enzyme inhibitors, primary screen, biochemical, fluorescence polarization; tRNA 2'-phosphotransferase TPT1 (Candida albicans SC5314); recombinant caTPT1, FP RNA substrate dephosphorylation; inhibition, % at 5 µM; 0.81% of 300,000 active; AID 1962, 2009;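 active = inhibition above the mean of all tested compounds plus 3 SD, set per screening campaign, cut at about 24% in these data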
caTPT1 confirm – Candida albicans TPT1 inhibitors, confirmation, biochemical, fluorescence polarization, triplicate; shares compounds with TPT1 inhibitor; recombinant caTPT1, RNase T1 coupled; inhibition, % at 5 µM; 74% of 2,400 active;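 active = inhibition above the primary screen limit, the mean inhibition of all tested compounds plus 3 SD, cut at about 25% in these data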
RNase T1 counter – RNase T1 inhibitors, counter-screen for TPT1 inhibitor project, biochemical, fluorescence polarization; RNase T1 cleavage, 1536-well; 83% of 2,400 active; AID 2153, 2009; inhibition, % at 5 µM; shares compounds with TPT1 inhibitor;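 active = inhibition above the solvent-only control well mean plus 3 SD, limit set per screening run, cut at about 23% in these data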;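 note: inhibitors block cleavage so intact labeled substrate keeps polarization high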
IDE cell inh cf – human IDE inhibitors in live cells, confirmation, fluorescence polarization, HEK cells, FAbetaB substrate | shares compounds with IDE inh | FAbetaB cleavage | inhibition, % at 5.59 µM | 51% of 1,200 active;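 active = mean inhibition across triplicate wells above the cutoff set by the earlier primary insulin-degrading enzyme screen, cut at about 16% in these data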
HEK cytotox – cytotoxicity in HEK cells, cytotoxicity control for IDE inhibitor project, cell-based, luminescence | shares compounds with IDE inh | HEK293 cytotoxicity, ATP luminescence | inhibition, % at 5.59 µM | 28% of 1,200 active; in the data active = inhibition above about 22%
HNF4a DNA conf – change in HNF4A binding to DNA, retest, confirmation, biochemical, fluorescence polarization, FITC-DNA | shares compounds with HNF4A DNA FP | 1 h | activity change, % at 12.5 µM | 99% of 210 active | AID 1224897, 2016; call rule not given here
Of the large screens only hits and unclear results are named; the others gave an inactive call (follow-up assays come after a bar, where shown). The list is not random: actives were taken first. Their share in the collection is about 1.7%.

COc1ccc(C(=O)N/N=C/c2sc3ccccc3c2O)cc1	IDE inh 17, TPT1 inhibitor 139 | caTPT1 confirm 145 | RNase T1 counter 135 | IDE cell inh cf 33 | HEK cytotox 87
CN(C)c1ccc(/C=C(/NC(=O)c2ccccc2Cl)C(=O)NCCN2CCOCC2)cc1	IDE inh 18, TPT1 inhibitor 47 | caTPT1 confirm 120 | RNase T1 counter 128 | IDE cell inh cf inactive | HEK cytotox inactive
COc1ccc(Cl)cc1NCC(=O)Nc1ccc(OC)c(S(=O)(=O)N2CCCCC2)c1	none (no result: TPT1 inhibitor)
O=C(N/N=C/c1sc2ccccc2c1O)c1ccccc1	IDE inh 34, TPT1 inhibitor 135 | caTPT1 confirm 135 | RNase T1 counter 128 | IDE cell inh cf 62 | HEK cytotox 115
Nc1nc(-c2ccco2)c(-c2ccco2)s1	none
CN(c1ccccc1)c1ccc(/C=C/[N+](=O)[O-])cc1	IDE inh 32.3, TPT1 inhibitor 41.9 | caTPT1 confirm 54.7 | RNase T1 counter 71.4 | IDE cell inh cf 26.0 | HEK cytotox 116.6
COc1ccc(OC)c(/C=N\NC(=O)c2cc3c(ccc4ccccc43)o2)c1	none
C/C(=N/NC(=O)c1cc(-c2cccc([N+](=O)[O-])c2)n[nH]1)c1cccc(O)c1	none
CC(=Nc1ccc(Br)cc1)c1sc2ccccc2c1O	IDE inh 20, TPT1 inhibitor 78 | caTPT1 confirm 88 | RNase T1 counter 95 | IDE cell inh cf 54 | HEK cytotox inactive
N#CC1=C(SCC(=O)c2cc3ccccc3oc2=O)NC(=O)C(C#N)C12CCCC2 (stereo not given)	IDE inh 21, TPT1 inhibitor 49 | caTPT1 confirm 30 | RNase T1 counter 39 | IDE cell inh cf inactive | HEK cytotox inactive
COc1cc(/C=C2\N=C3CCCCCN3C2=O)ccc1O	CSN deneddyl inh 57, HNF4A DNA FP 47, TPT1 inhibitor 50 | caTPT1 confirm 69 | RNase T1 counter 73 | HNF4a DNA conf 76
CC1Nc2ccc(C(=O)NC3CCCCC3)cc2NC1=O (stereo not given)	CSN deneddyl inh 57, HNF4A DNA FP 61, TPT1 inhibitor 34 | caTPT1 confirm 39 | RNase T1 counter 48 | HNF4a DNA conf 49
COc1ccccc1N1C(=O)S/C(=C\c2ccc(C)s2)C1=O	HNF4A DNA FP 43, TPT1 inhibitor 34 | caTPT1 confirm 38 | RNase T1 counter 53 | HNF4a DNA conf 76
Cc1sc2ncn(CC(=O)NCc3ccco3)c(=O)c2c1-c1ccccc1	none
CCOC(=O)C1CCN(C(=O)Nc2cc(Cl)cc(Cl)c2)CC1	none
CCN1C(=O)CS/C1=C(\C#N)S(=O)(=O)c1ccccc1	HNF4A DNA FP 40, TPT1 inhibitor 104 | caTPT1 confirm 80 | RNase T1 counter 90 | HNF4a DNA conf 43
CCOCCCNC(=S)N1CCCN(c2nc3cc(C)c(C)cc3cc2C#N)CC1	IDE inh 21 | IDE cell inh cf inactive | HEK cytotox inactive
CC1CCN(CCc2nc3cc(NC(=O)NC4CCCCC4)ccc3n2C)CC1	IDE inh 19 | IDE cell inh cf inactive | HEK cytotox inactive
COc1ccc2[nH]c3c(NCc4ccco4)ncnc3c2c1	IDE inh 38 (no result: IDE act, CSN deneddyl inh, TbMetRS inhib, HNF4A DNA FP) | IDE cell inh cf 18 | HEK cytotox inactive
N#C/C(=C\c1ccc(N2CCCCC2)o1)C(=O)Nc1cccc(Br)c1	IDE inh 140, TPT1 inhibitor 168 | caTPT1 confirm 191 | RNase T1 counter 172 | IDE cell inh cf 79 | HEK cytotox 42
Cc1ccc(C(=O)NCCN2CCC(n3c(=O)[nH]c4ccccc43)CC2)cc1C	none (no result: IDE act, IDE inh, TPT1 inhibitor)
Cc1ccc2c(c1)[nH]c1c(N3CCN(Cc4ccccc4)CC3)ncnc12	none
Cc1ccc(CNC(=O)CNC(=O)c2ccc(Br)o2)cc1	none
CC1=C/C(=C\C=C(C#N)C#N)N(C)c2ccccc21	IDE inh 80.6, HNF4A DNA FP 71.3, TPT1 inhibitor 34.0 | caTPT1 confirm 33.3 | RNase T1 counter 43.1 | IDE cell inh cf 125.1 | HEK cytotox 22.8
CCOC(=O)N(C)[C@H]1C[C@H]2c3[nH]c4ccccc4c3CCN2C[C@H]1[C@H](C)O	none (no result: IDE act, IDE inh, TPT1 inhibitor)
O=C(CCN1C(=O)/C(=C/c2cccs2)SC1=S)Nc1ccc(O)cc1	none
Cc1ccc(C(=O)N(CC(=O)Nc2ccc(Cl)c(Cl)c2)Cc2ccco2)cc1	none
CNC(=O)c1ccccc1NC(=O)C1CC(=O)N(C(C)C)C1 (stereo not given)	none
CCCCCCCC/C=C\CCCCCCCC(=O)O	none
COc1ccc(/C=C2\N=C3CCCCCN3C2=O)cc1OC	none
COc1ccc(CCC(=O)N2c3ccccc3N=C(c3ccc(C(F)(F)F)cc3)C2C(=O)NC2CCCC2)cc1 (stereo not given)	none (no result: IDE act, IDE inh, TPT1 inhibitor)
O=C(OCc1nnc(-c2ccccc2)o1)c1cc(Cl)ccc1[N+](=O)[O-]	none
CN(C)c1nc(SCC(=O)Nc2ccc(Cl)c(Cl)c2)nc(N2CCOCC2)n1	IDE inh 23 | IDE cell inh cf inactive | HEK cytotox 27
CCN1/C(=C/c2cc[n+](CCCS(=O)(=O)[O-])c3ccccc23)Sc2ccccc21	IDE inh 25.8, TPT1 inhibitor 48.1 | caTPT1 confirm 37.3 | RNase T1 counter 52.3 | IDE cell inh cf 28.3 | HEK cytotox inactive
O=C(Nc1ccccc1)c1cc(C2COCCN2C(=O)CCCc2ccccc2)on1 (stereo not given)	none (no result: IDE act, IDE inh, TPT1 inhibitor)
Cc1c(NC(=O)c2cccc(NC(=O)COc3ccc(C#N)cc3)c2)c(=O)n(-c2ccccc2)n1C	none (no result: IDE inh, TPT1 inhibitor)
Cc1ccc(-n2nc3c(N4CCC(C(=O)N5CCC(C(N)=O)CC5)CC4)nnc(C)c3c2C)cc1	HNF4A DNA FP 49, TPT1 inhibitor 35 | caTPT1 confirm 40 | RNase T1 counter 48 | HNF4a DNA conf 48
CN(C)S(=O)(=O)n1cc(/C=C(\NC(=O)c2ccccc2Cl)C(=O)NCCN2CCOCC2)c2ccccc21	none
